APP 5'UTR act: activates APP 5'UTR luciferase reporter; SH-SY5Y APP 5'UTR luciferase reporter, luminescence; zero percent = DMSO vehicle wells; activation, % at 2 µM; actives 1% (n = 190,000);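 active = activation above a set limit, based on mean plus 3 SD of controls, cut at about 140% in these data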
FLuc stim CS: affects firefly luciferase, flagging false hits in luciferase stimulation screens; P08659; ATPlite luciferase biochemical, luminescence, 10 min; 0 = ATP-free wells, 1 = DMSO control; 200,000 tested, under 10 active; activation factor at 10 µM;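 active = luciferase activation factor, scaled between plate controls, of at least 2 with compound at 10 µM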
Target sequence (P08659 whole entry, looked up): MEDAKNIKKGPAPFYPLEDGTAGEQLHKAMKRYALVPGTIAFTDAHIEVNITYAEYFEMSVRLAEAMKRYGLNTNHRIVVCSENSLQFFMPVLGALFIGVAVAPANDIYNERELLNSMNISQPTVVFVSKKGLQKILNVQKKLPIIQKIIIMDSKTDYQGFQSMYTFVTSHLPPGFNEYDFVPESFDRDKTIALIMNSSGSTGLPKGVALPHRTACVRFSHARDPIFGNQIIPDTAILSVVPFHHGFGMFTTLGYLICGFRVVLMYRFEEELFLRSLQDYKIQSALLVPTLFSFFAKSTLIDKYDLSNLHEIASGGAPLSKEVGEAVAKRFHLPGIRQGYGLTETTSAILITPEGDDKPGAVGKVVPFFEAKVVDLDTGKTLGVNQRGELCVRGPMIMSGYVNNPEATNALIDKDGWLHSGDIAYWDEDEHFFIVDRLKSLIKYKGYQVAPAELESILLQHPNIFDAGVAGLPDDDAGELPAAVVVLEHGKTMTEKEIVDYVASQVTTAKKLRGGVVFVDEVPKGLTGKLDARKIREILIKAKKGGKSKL
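Material: Luciferase/luciferin reagent mix; Doses: test compounds dosed from 2 mM stocks in 100% DMSO; Schedule: 10 min incubation after luciferase reagent addition, room temperature; Measured by: luminescence from luciferase reaction; Read-out: luminescence gain marking luciferase activators.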
STAT1 activator: increases IFN-gamma driven STAT1 reporter signal | NIH 3T3 STAT1-luciferase reporter, luminescence; 100% = IFN-gamma alone, no compound | activation (% of control), % at 5.5 µM | actives 2.6% (n = 200,000) | AID 932;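 active = activation above the screen-wide mean activation plus 3 SD, cut at about 130% in these data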
Pf gamet viab: inhibitors of late stage P. falciparum gametocyte viability. AID 743093. inhibition, % at 10.9 µM. P. falciparum stage V gametocytes, ATP luminescence, 24 h. actives 0.065% (n = 150,000);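 active = inhibition above the mean plus 3 SD of compounds within the control limits, set per campaign, cut at about 38% in these data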
NF-kB expr up: compounds increasing NF-kB expression in human neuronal cells; NF-kB reporter expression; stronger effect = higher value; fold change at 12.5 µM; actives 1.6% (n = 190,000); AID 1239; in the data active = fold change above about 3.3
FLuc inhib CS: counter-screen for luciferase assay inhibitors: firefly luciferase inhibition | P08659 | ATPLite firefly luciferase biochemical luminescence, 10 min | inhibition, % at 10 µM | actives 1.5% (n = 200,000);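 active = inhibition above about 50% when tested at 10 µM, limit read from the data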
Large screens that a line does not name were inactive. Most compounds without a hit are left out; they make up all but 3.5% or so of the library.

CCOc1cc(/C=N/O)ccc1OS(=O)(=O)c1ccc(C)cc1	none (no result: Pf gamet viab)
O=C(NCCSc1ccccc1)c1ccccc1	APP 5'UTR act 171.4, STAT1 activator 142.2, NF-kB expr up 4.69
COc1ccc(/C=N/NC(=S)Nc2ccccc2[N+](=O)[O-])cc1O	APP 5'UTR act 206
Cc1nc(/C=C/c2ccccc2)[nH]c(=O)c1-c1ccccc1	STAT1 activator 129.3
COc1cc2c(=O)c(-c3ccc(O)cc3)coc2cc1OC1OC(CO)C(O)C(O)C1O (centres undefined)	none
CN(C)c1ccc(N=c2sc3ccccc3n2C)cc1	STAT1 activator 138, NF-kB expr up 4.6 (no result: Pf gamet viab)
Cn1c(C(=O)NC2CCCCC2)cc2sccc21	STAT1 activator 137
CCc1ccc(NC(=O)c2noc3c2CCc2ccccc2-3)cc1	none (no result: Pf gamet viab)
COc1ccc(C(=O)OCCc2ccc(O)cc2)cc1	STAT1 activator 148.5, NF-kB expr up 6.7
CN1CCN(Cn2cc(/C=C/C(=O)c3ccccc3)c3ccccc32)CC1	APP 5'UTR act 165.0, STAT1 activator 131.2, NF-kB expr up 12.8 (no result: Pf gamet viab)
N/C(=N\OC(=O)c1ccc(Cl)cc1)c1ccc(Cl)cc1	none (no result: APP 5'UTR act)
COc1ccc(Oc2nccc(-c3ccccc3)c2C#N)cc1	STAT1 activator 129 (no result: Pf gamet viab)
O=C(Nc1cc2c(oc1=O)CCCC2=O)c1ccc(Cl)cc1	STAT1 activator 136.3
CCC(=O)Nc1ccc2c(c1)C(=O)c1ccccc1C2=O	STAT1 activator 148, NF-kB expr up 4.2 (no result: Pf gamet viab)
Cn1c(=O)n(C)c2cc(NC(=O)COc3ccc(Cl)cc3)ccc21	none
Cc1nc(Nc2nc3ccccc3o2)nc2c1CCC2	NF-kB expr up 3.7, FLuc inhib CS 66
CCN1C(=O)[C@H]2[C@@H](c3ccc(-c4ccc(C(C)=O)cc4)cc3)N3CCC[C@@]3(C(=O)OC)[C@H]2C1=O	none (no result: APP 5'UTR act, FLuc stim CS, STAT1 activator, NF-kB expr up, FLuc inhib CS)
OC(COc1ccc2ccccc2c1Cl)CN1CCOCC1 (centres undefined)	STAT1 activator 134.3
O=C(Nc1ccc2c(c1)OCCO2)c1cncc(Br)c1	APP 5'UTR act 157, NF-kB expr up 4.9, FLuc inhib CS 65
O=Cc1c(-c2ccc(Cl)cc2)oc2ccc(O)cc12	none (no result: APP 5'UTR act, FLuc stim CS, STAT1 activator, NF-kB expr up, FLuc inhib CS)
CC(CCCCCCCCC(=O)O)N(CCO)C(=O)OC(C)(C)C (centres undefined)	none (no result: APP 5'UTR act, FLuc stim CS, STAT1 activator, NF-kB expr up, FLuc inhib CS)
O=C(O)c1cc(S(=O)(=O)N2CCOCC2)c(Sc2ccccn2)cc1Sc1ccccn1	none
CCN(CC)C(=O)Oc1ccc2c(=O)c(-c3ccccc3)coc2c1	NF-kB expr up 4.6
CC(C)C[C@@H](COc1ccccc1)N1CCN(Cc2ccccc2)CCC1=O	none (no result: APP 5'UTR act, FLuc stim CS, STAT1 activator, NF-kB expr up, FLuc inhib CS)
O=C(CSc1nnnn1-c1ccccc1Cl)Nc1ccc2c(c1)OCCO2	none (no result: Pf gamet viab)
c1cncc(-c2nc(-c3cccs3)cs2)c1	none (no result: Pf gamet viab)
O=C(CNS(=O)(=O)c1ccc(Br)cc1)N1CCOCC1	none (no result: Pf gamet viab)
CC(C)C(NC(=O)C1CCCCC1)C(=O)Nc1ccc2c(c1)OCCO2 (centres undefined)	STAT1 activator 132
CNC(=S)Nc1cccc(C(C)=O)c1	none
C/C(=N/NC(=O)c1ccco1)c1cccc(NC(=O)c2ccc(C)o2)c1	none
O=C(Nc1ccc2c(c1)OCO2)c1cncc(Br)c1	none (no result: Pf gamet viab)
O=C(/C=C\N1CCOCC1)c1ccc(Br)cc1	none (no result: APP 5'UTR act, FLuc stim CS, STAT1 activator, NF-kB expr up, FLuc inhib CS)
Cc1ccc(C(=O)C2COC(=O)C2)cc1 (centres undefined)	none (no result: Pf gamet viab)
Cc1ccc(C(=O)/C=C/C(=O)c2ccc(C)cc2)cc1	none
Cc1ccc(NC(=O)c2ccc(OC(=S)N3CCOCC3)cc2)cc1	STAT1 activator 131
Cc1ccc(C(=O)Nc2ccc3nc(C)sc3c2)s1	APP 5'UTR act 166.7, STAT1 activator 140.6, NF-kB expr up 6.58 (no result: Pf gamet viab)
COc1ccc(/C=N/N2C(=O)c3ccccc3C2=O)cc1	Pf gamet viab 57, FLuc inhib CS 74
Cc1cc2c(C)c(C)c(=O)[nH]c2cc1N	none (no result: Pf gamet viab)
O=C(/C=C/Nc1ccc(Oc2ccccc2)cc1)c1ccco1	APP 5'UTR act 164, STAT1 activator 140, NF-kB expr up 5.4, FLuc inhib CS 69
COc1ccccc1NC(=O)COc1ccc(CO)cc1Cl	STAT1 activator 133
Cc1cc(C=C2C(=O)c3ccccc3C2=O)c(C)n1-c1ccccc1	FLuc inhib CS 90
COc1ccc(C(=O)O/N=C(\N)c2ccccn2)c(OC)c1	none (no result: APP 5'UTR act, FLuc stim CS, STAT1 activator, NF-kB expr up, FLuc inhib CS)
O=C(NC(=S)Nc1cccnc1)c1cc2ccccc2o1	STAT1 activator 131
CC(=O)c1cccc(NC(=S)NC(=O)c2cccc(Cl)c2)c1	STAT1 activator 140
Cc1[nH]c2ccccc2c1SCCNC(=O)c1ccc(Br)o1	none
CC(=O)Nc1ccc(S[C@@H](CCN2CC[C@H](C(C)(C)C)CCC2=O)c2ccccc2)cc1	none (no result: APP 5'UTR act, FLuc stim CS, STAT1 activator, NF-kB expr up, FLuc inhib CS)
Cc1nn(-c2ccccc2)c(C)c1/C=C/C(=O)OCC(=O)Nc1ncc(C(F)(F)F)cc1Cl	none
O=[N+]([O-])c1ccc(N/N=C/c2ccccc2)c(F)c1	STAT1 activator 145
COc1ccc(-n2c(=O)c3ccccc3n(Cc3ccccc3F)c2=O)cc1OC	none
Cc1ccc(/C=C/C(=O)NC2=NCCS2)cc1	APP 5'UTR act 180, STAT1 activator 147, NF-kB expr up 5.6, FLuc inhib CS 86
c1ccc(-c2nnsc2Sc2ccccn2)cc1	none
O=C(NCCSc1ccccc1)c1cncc(Br)c1	none (no result: Pf gamet viab)
O=C(NCCc1ccc(Cl)cc1)C1CCCN1C(=O)Nc1ccccc1 (centres undefined)	none (no result: APP 5'UTR act, FLuc stim CS, STAT1 activator, NF-kB expr up, FLuc inhib CS)
CSCCC(NC(=O)c1ccccc1)C(=O)Nc1ccc(NC(C)=O)cc1 (centres undefined)	none
O=C(CN1CCCCC1)Nc1cccc([N+](=O)[O-])c1	none
O=C(C1CCN(C2CCN(Cc3ccc4c(c3)CCO4)CC2)CC1)N1CCOCC1	none
Cn1cccc1C(=O)Nc1nc(-c2ccccn2)cs1	STAT1 activator 135, NF-kB expr up 5.1
CCCn1c(SCc2nc3ccccc3s2)n[nH]c1=O	STAT1 activator 134.0
COC(=O)[C@]1(Cc2ccccc2)N[C@H](c2ccc(-c3cc(C(C)=O)cs3)cc2)[C@@H]2C(=O)N(C)C(=O)[C@@H]21	none (no result: APP 5'UTR act, FLuc stim CS, STAT1 activator, NF-kB expr up, FLuc inhib CS)
Cc1ccc(/C=C/C(=O)c2ccc(C)cc2)cc1	FLuc inhib CS 54.1
CC(C)c1cc(C(=O)N/N=C/c2cccnc2)cs1	FLuc inhib CS 64 (no result: Pf gamet viab)
N/C(=N\OC(=O)COc1ccc(Cl)cc1Cl)c1ccccn1	NF-kB expr up 5.2
C=CCn1c(COc2ccc(Cl)cc2)nnc1SCC(=O)N/N=C/c1cccc(O)c1	none
CC1=C/C(=N\NC(=S)Nc2cccnc2)CC(C)(C)C1	STAT1 activator 134
O=C(NC1CCCCC1)c1cc2nc3c(c(C(F)(F)F)n2n1)CCCC3	STAT1 activator 129.9
CCOC(=O)c1c(C)c(C(=O)Nc2cc(F)ccc2F)c(C)n1C	NF-kB expr up 4.3
CCc1c(C)nc(SC(C(=O)O)c2ccccc2)c(C#N)c1C (centres undefined)	none (no result: Pf gamet viab)
Cc1ccc(C(=O)O/N=C(\N)c2nonc2N)cc1	STAT1 activator 134, FLuc inhib CS 84

Screens as filed in PubChem.
